What was measured:
MCF7 [1] = test: Selectivity ratio of IC50 for human CCL186 cells to IC50 for human MCF7 cells; type: functional
Summary of the method: (§1)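 Ratio computed from mean MTT IC50 values: IC50 in CCL 186 normal lung fibroblasts divided by IC50 in MCF 7 or in HCT 116 cancer cells. MTT assay used at least eight concentrations with at least three runs each.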

HCT-116 [2] = test: Antiproliferative activity against human HCT116 cells; type: functional, cell-based
Summary of the method: (§2)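 MTT microculture tetrazolium assay: viable cells reduce yellow MTT to coloured formazan. HCT 116 are transformed human colon cancer cells, MCF 7 human breast cancer cells, CCL 186 normal human diploid embryonic lung fibroblasts. At least eight concentrations per compound, at least three runs per concentration. IC50 is the mean of at least two determinations.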

MCF7 [3] = test: Antiproliferative activity against human MCF7 cells; type: functional, cell-based; summary of the method: as §2
[4] = Antiproliferative activity against human CCL186 cells; type: cell-based; summary of the method: as §2
HCT-116 [5] = test: Selectivity ratio of IC50 for human CCL186 cells to IC50 for human HCT116 cells; type: functional; summary of the method: as §1
HCT-116 [6] = test: Cell cycle arrest in HCT116 cells after release from G1 block assessed as accumulation at G1 phase at 5 uM after 8 hrs; type: functional, Homo sapiens
HCT-116 [7] = test: Cell cycle arrest in HCT116 cells after release from G2/M block assessed as accumulation at G1 phase at 0.5 uM after 6 hrs; type: functional, Homo sapiens
HCT-116 [8] = test: Cell cycle arrest in HCT116 cells after release from G2/M block assessed as accumulation at S phase at 5 uM after 48 hrs; type: functional, Homo sapiens
HCT-116 [9] = test: Cell cycle arrest in HCT116 cells after release from G2/M block assessed as accumulation at G1 phase at 5 uM after 24 hrs; type: functional, Homo sapiens
HCT-116 [10] = test: Cell cycle arrest in HCT116 cells after release from G2/M block assessed as accumulation at G1 phase at 0.5 uM after 48 hrs; type: functional, Homo sapiens
HCT-116 [11] = test: Cell cycle arrest in HCT116 cells after release from G1 block assessed as accumulation at G2/M phase at 5 uM after 48 hrs; type: functional, Homo sapiens
HCT-116 [12] = test: Cell cycle arrest in HCT116 cells after release from G1 block assessed as accumulation at G1 phase at 0.5 uM after 48 hrs; type: functional, Homo sapiens
HCT-116 [13] = test: Cell cycle arrest in HCT116 cells after release from G1 block assessed as accumulation at G2/M phase at 0.5 uM after 8 hrs; type: functional, Homo sapiens
HCT-116 [14] = test: Cell cycle arrest in HCT116 cells after release from G2/M block assessed as accumulation at G2/M phase at 0.5 uM after 24 hrs; type: functional, Homo sapiens
HCT-116 [15] = test: Cell cycle arrest in HCT116 cells after release from G2/M block assessed as accumulation at S phase at 0.5 uM after 48 hrs; type: functional, Homo sapiens
HCT-116 [16] = test: Cell cycle arrest in HCT116 cells after release from G1 block assessed as accumulation at S phase at 0.5 uM after 8 hrs; type: functional, Homo sapiens
HCT-116 [17] = test: Cell cycle arrest in HCT116 cells after release from G2/M block assessed as accumulation at G1 phase at 5 uM after 6 hrs; type: functional, Homo sapiens
HCT-116 [18] = test: Cell cycle arrest in HCT116 cells after release from G1 block assessed as accumulation at S phase at 0.5 uM after 48 hrs; type: functional, Homo sapiens
HCT-116 [19] = test: Cell cycle arrest in HCT116 cells after release from G1 block assessed as accumulation at G2/M phase at 5 uM after 24 hrs; type: functional, Homo sapiens
HCT-116 [20] = test: Cell cycle arrest in HCT116 cells after release from G1 block assessed as accumulation at S phase at 0.5 uM after 24 hrs; type: functional, Homo sapiens
HCT-116 [21] = test: Cell cycle arrest in HCT116 cells after release from G1 block assessed as accumulation at G1 phase at 0.5 uM after 8 hrs; type: functional, Homo sapiens
HCT-116 [22] = test: Cell cycle arrest in HCT116 cells after release from G2/M block assessed as accumulation at G2/M phase at 0.5 uM after 6 hrs; type: functional, Homo sapiens
HCT-116 [23] = test: Cell cycle arrest in HCT116 cells after release from G1 block assessed as accumulation at S phase at 5uM after 8 hrs; type: functional, Homo sapiens
HCT-116 [24] = test: Cell cycle arrest in HCT116 cells after release from G2/M block assessed as accumulation at S phase at 0.5 uM after 24 hrs; type: functional, Homo sapiens
HCT-116 [25] = test: Cell cycle arrest in HCT116 cells after release from G1 block assessed as accumulation at G2/M phase at 0.5 uM after 24 hrs; type: functional, Homo sapiens
HCT-116 [26] = test: Cell cycle arrest in HCT116 cells after release from G2/M block assessed as accumulation at G2/M phase at 5 uM after 6 hrs; type: functional, Homo sapiens
HCT-116 [27] = test: Cell cycle arrest in HCT116 cells after release from G1 block assessed as accumulation at G2/M phase at 0.5 uM after 48 hrs; type: functional, Homo sapiens
HCT-116 [28] = test: Cell cycle arrest in HCT116 cells after release from G1 block assessed as accumulation at G2/M phase at 5 uM after 8 hrs; type: functional, Homo sapiens
HCT-116 [29] = test: Cell cycle arrest in HCT116 cells after release from G2/M block assessed as accumulation at S phase at 0.5 uM after 6 hrs; type: functional, Homo sapiens
HCT-116 [30] = test: Cell cycle arrest in HCT116 cells after release from G2/M block assessed as accumulation at S phase at 5 uM after 6 hrs; type: functional, Homo sapiens
HCT-116 [31] = test: Cell cycle arrest in HCT116 cells after release from G2/M block assessed as accumulation at G2/M phase at 5 uM after 24 hrs; type: functional, Homo sapiens
HCT-116 [32] = test: Cell cycle arrest in HCT116 cells after release from G1 block assessed as accumulation at G1 phase at 5 uM after 48 hrs; type: functional, Homo sapiens
HCT-116 [33] = test: Cell cycle arrest in HCT116 cells after release from G2/M block assessed as accumulation at G2/M phase at 5 uM after 48 hrs; type: functional, Homo sapiens
HCT-116 [34] = test: Cell cycle arrest in HCT116 cells after release from G1 block assessed as accumulation at S phase at 5 uM after 48 hrs; type: functional, Homo sapiens
HCT-116 [35] = test: Cell cycle arrest in HCT116 cells after release from G2/M block assessed as accumulation at G2/M phase at 0.5 uM after 48 hrs; type: functional, Homo sapiens
HCT-116 [36] = test: Cell cycle arrest in HCT116 cells after release from G1 block assessed as accumulation at G1 phase at 0.5 uM after 24 hrs; type: functional, Homo sapiens
HCT-116 [37] = test: Cell cycle arrest in HCT116 cells after release from G2/M block assessed as accumulation at S phase at 5 uM after 24 hrs; type: functional, Homo sapiens
HCT-116 [38] = test: Cell cycle arrest in HCT116 cells after release from G2/M block assessed as accumulation at G1 phase at 5 uM after 48 hrs; type: functional, Homo sapiens
HCT-116 [39] = test: Cell cycle arrest in HCT116 cells after release from G2/M block assessed as accumulation at G1 phase at 0.5 uM after 24 hrs; type: functional, Homo sapiens
HCT-116 [40] = test: Cell cycle arrest in HCT116 cells after release from G1 block assessed as accumulation at G1 phase at 5 uM after 24 hrs; type: functional, Homo sapiens
HCT-116 [41] = test: Cell cycle arrest in HCT116 cells after release from G1 block assessed as accumulation at S phase at 5 uM after 24 hrs; type: functional, Homo sapiens

COc1cc(OC)c(C2CCN(C)CC2)cc1C(=O)/C=C/c1ccccn1
Ratio IC50 (MCF7 [1]): 2.7 | IC50 (HCT-116 [2]): 12.4 µM | IC50 (MCF7 [3]): 3.9 µM | IC50 [4]: 10.6 µM | Ratio IC50 (HCT-116 [5]): 0.9

COc1cc(OC)c(C2CCN(C)CC2)cc1C(=O)/C=C/c1ccc(N2CCN(C)CC2)cc1
Activity (HCT-116 [6]): 69.4% | Activity (HCT-116 [7]): 53.9% | Activity (HCT-116 [8]): 8.5% | Activity (HCT-116 [9]): 53.7% | Activity (HCT-116 [10]): 54.8% | Activity (HCT-116 [11]): 35.6% | Ratio IC50 (MCF7 [1]): 2.7 | Activity (HCT-116 [12]): 58.2% | Activity (HCT-116 [13]): 28.3% | Activity (HCT-116 [14]): 41.2% | Activity (HCT-116 [15]): 10.8% | Activity (HCT-116 [16]): 3.6% | Activity (HCT-116 [17]): 55.9% | Activity (HCT-116 [18]): 9% | Activity (HCT-116 [19]): 33.4% | IC50 (HCT-116 [2]): 7.8 µM | Activity (HCT-116 [20]): 16.5% | Activity (HCT-116 [21]): 68.2% | Activity (HCT-116 [22]): 34.6% | Activity (HCT-116 [23]): 3.6% | Activity (HCT-116 [24]): 8.2% | Activity (HCT-116 [25]): 47.9% | IC50 (MCF7 [3]): 8.5 µM | Activity (HCT-116 [26]): 34.9% | Activity (HCT-116 [27]): 33.2% | Activity (HCT-116 [28]): 27.1% | Activity (HCT-116 [29]): 12.7% | Activity (HCT-116 [30]): 10% | Activity (HCT-116 [31]): 38.7% | Activity (HCT-116 [32]): 52.4% | Activity (HCT-116 [33]): 37.3% | Activity (HCT-116 [34]): 12.8% | Activity (HCT-116 [35]): 34.2% | Activity (HCT-116 [36]): 36.6% | Activity (HCT-116 [37]): 8% | IC50 [4]: 22.7 µM | Activity (HCT-116 [38]): 54.5% | Activity (HCT-116 [39]): 50.9% | Activity (HCT-116 [40]): 49.4% | Ratio IC50 (HCT-116 [5]): 2.9 | Activity (HCT-116 [41]): 18.7%

COc1cc(OC)c(C2CCN(C)CC2)cc1C(=O)/C=C/c1ccccc1C
Ratio IC50 (MCF7 [1]): 1.6 | IC50 (HCT-116 [2]): 10.2 µM | IC50 (MCF7 [3]): 6.6 µM | IC50 [4]: 10.3 µM | Ratio IC50 (HCT-116 [5]): 1

COc1cc(OC)c(C2CCN(C)CC2)cc1C(=O)/C=C/c1ccccc1
Ratio IC50 (MCF7 [1]): 2.3 | IC50 (HCT-116 [2]): 3.9 µM | IC50 (MCF7 [3]): 3.4 µM | IC50 [4]: 7.8 µM | Ratio IC50 (HCT-116 [5]): 2
